The test system of one data set is Escherichia coli. The experiment in a line: Antibacterial activity against Escherichia coli ATCC 25922 incubated for 20 to 24 hrs by CLSI based broth microdilution method. The settings on record: time 20-24 hrs. Type of data set: functional. (In general: In broth dilution the organism is exposed to a series of concentrations in liquid medium.)
The subject of the next data set is Acinetobacter baumannii. The experiment in a line: Antibacterial activity against Acinetobacter baumannii ATCC 19606 incubated for 20 to 24 hrs by CLSI based broth microdilution method. Type of data set: functional. The settings on record: time 20-24 hrs.
Another data set deals with Klebsiella pneumoniae. The experiment in a line: Antibacterial activity against Klebsiella pneumoniae ATCC BAA-1705 incubated for 20 to 24 hrs by CLSI based broth microdilution method. In kind it is functional. The settings on record: time 20-24 hrs.
The next data set deals with Pseudomonas aeruginosa. The experiment in a line: Antibacterial activity against Pseudomonas aeruginosa ATCC 27853 incubated for 20 to 24 hrs by CLSI based broth microdilution method. In kind it is functional. The settings on record: time 20-24 hrs.
The target of data set [1] is T1, DNA gyrase (Escherichia coli, UniProt P0AES4+P0AES6). The experiment in a line: Inhibition of Escherichia coli DNA gyrase ATPase activity incubated for 80 mins. In kind it is protein-complex assay.
The target of data set [2] is Voltage-gated inwardly rectifying potassium channel KCNH2 (Homo sapiens, UniProt Q12809). The experiment in a line: Inhibition of human ERG expressed in CHO cells by automated path clamp method. In kind it is toxicity, cell-based. The settings on record: for inhibition (INH): human, cho. An outline of the steps:
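Patch-clamp electrophysiology on the hERG ion channel, recorded at 37 °C; the IC₅₀ was determined.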

The target in data set [3] is T1, DNA gyrase. The experiment in a line: Inhibition of Escherichia coli DNA gyrase supercoiling activity using relaxed pBR322 DNA as substrate preincubated for 5 mins followed by enzyme addition and measured after 1 hr by agarose gel electrophoresis. Type of data set: protein-complex assay.
Data set [4] in a line: Inhibition of Escherichia coli topoisomerase 4 decatenation activity using kDNA as substrate preincubated for 5 mins followed by enzyme addition and measured after 1 hr by agarose gel electrophoresis method.
The target in data set [5] is DNA topoisomerase 2-alpha (Homo sapiens, UniProt P11388). The experiment in a line: Inhibition of human topoisomerase 2 alpha decatenation activity using kDNA as substrate preincubated for 5 mins followed by enzyme addition and measured after 1 hr by agarose gel electrophoresis.

≈ marks a conversion by molar mass, not a printed value.

Voltage-gated inwardly rectifying potassium channel KCNH2, sequence (Q12809 whole entry): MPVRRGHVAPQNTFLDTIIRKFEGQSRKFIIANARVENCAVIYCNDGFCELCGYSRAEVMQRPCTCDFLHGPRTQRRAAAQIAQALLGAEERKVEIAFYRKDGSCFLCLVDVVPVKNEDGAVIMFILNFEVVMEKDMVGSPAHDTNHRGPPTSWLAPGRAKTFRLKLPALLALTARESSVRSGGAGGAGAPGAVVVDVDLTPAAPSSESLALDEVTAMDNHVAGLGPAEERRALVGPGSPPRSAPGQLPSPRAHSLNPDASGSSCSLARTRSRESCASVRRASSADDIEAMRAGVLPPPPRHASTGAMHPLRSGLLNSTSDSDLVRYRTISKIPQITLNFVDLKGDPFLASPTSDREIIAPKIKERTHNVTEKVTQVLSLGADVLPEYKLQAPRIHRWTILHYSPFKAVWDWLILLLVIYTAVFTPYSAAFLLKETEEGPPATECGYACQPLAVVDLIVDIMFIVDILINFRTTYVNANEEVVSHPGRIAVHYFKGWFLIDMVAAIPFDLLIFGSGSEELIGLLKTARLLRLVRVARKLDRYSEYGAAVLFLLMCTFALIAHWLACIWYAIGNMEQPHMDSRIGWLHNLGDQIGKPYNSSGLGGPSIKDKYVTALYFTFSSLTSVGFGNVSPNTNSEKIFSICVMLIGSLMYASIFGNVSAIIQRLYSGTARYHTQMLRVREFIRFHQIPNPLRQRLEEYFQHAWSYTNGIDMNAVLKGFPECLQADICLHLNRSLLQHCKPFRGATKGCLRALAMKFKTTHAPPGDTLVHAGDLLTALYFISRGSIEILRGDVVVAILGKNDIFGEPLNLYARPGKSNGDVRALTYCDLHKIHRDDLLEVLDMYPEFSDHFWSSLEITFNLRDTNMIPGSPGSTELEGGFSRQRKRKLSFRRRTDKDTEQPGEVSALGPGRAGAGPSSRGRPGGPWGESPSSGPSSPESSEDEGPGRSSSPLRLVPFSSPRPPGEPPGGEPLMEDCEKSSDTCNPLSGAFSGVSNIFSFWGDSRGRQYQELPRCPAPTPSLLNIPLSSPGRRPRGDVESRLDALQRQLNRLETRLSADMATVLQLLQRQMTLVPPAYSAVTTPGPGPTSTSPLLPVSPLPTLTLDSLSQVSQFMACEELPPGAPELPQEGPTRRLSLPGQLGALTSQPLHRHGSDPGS
DNA topoisomerase 2-alpha, sequence (P11388 whole entry): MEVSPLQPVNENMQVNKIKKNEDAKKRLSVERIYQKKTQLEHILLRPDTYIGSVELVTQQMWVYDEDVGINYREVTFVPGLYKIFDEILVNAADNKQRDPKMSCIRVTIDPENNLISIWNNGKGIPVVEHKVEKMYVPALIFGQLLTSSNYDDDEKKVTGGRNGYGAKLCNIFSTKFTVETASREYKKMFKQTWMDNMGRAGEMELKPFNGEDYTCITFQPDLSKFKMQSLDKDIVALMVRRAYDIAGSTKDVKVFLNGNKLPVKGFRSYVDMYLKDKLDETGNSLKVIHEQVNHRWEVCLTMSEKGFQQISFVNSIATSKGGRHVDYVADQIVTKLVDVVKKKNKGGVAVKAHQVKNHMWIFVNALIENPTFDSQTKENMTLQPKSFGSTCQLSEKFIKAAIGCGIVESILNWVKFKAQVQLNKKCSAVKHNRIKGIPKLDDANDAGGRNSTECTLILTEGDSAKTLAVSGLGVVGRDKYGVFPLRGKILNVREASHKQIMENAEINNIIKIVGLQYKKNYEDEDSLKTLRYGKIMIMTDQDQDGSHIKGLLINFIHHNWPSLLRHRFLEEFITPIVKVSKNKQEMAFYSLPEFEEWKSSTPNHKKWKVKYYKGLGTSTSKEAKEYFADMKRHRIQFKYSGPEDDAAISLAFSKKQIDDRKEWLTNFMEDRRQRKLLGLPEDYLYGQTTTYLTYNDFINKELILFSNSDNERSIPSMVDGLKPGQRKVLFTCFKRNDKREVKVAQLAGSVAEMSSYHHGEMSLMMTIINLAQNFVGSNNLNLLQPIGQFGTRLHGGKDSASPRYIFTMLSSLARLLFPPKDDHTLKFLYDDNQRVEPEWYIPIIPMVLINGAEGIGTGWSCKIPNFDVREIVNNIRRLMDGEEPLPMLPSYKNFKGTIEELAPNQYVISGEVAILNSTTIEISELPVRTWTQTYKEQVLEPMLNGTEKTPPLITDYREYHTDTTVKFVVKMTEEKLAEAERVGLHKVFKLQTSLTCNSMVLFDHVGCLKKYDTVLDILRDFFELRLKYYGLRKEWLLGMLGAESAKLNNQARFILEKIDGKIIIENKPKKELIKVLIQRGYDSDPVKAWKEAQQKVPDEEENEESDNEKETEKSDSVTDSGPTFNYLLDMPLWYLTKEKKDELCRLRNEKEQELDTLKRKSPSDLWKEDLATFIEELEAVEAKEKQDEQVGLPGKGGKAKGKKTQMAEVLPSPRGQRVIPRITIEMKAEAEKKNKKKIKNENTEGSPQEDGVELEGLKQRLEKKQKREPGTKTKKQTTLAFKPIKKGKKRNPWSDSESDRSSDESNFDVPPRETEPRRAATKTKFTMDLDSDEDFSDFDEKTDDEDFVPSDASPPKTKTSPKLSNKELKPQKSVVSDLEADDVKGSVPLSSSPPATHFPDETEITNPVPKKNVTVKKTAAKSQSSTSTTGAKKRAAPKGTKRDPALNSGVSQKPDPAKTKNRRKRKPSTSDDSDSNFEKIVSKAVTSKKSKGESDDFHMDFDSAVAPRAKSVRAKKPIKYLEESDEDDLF

By MIC is commonly meant the smallest concentration in the dilution series that meets the test's criterion for growth inhibition. High values mean a less susceptible organism, low ones a more susceptible organism. As usually defined, the IC50 is the concentration that inhibits the measured activity by half. Low readings indicate inhibition by little substance, high ones a need for much substance. As to `O=C1COc2ccc(N3CC(CCCNC4Cc5ccc(F)cc5C4)OC3=O)nc2N1` (stereo not given), the minimal inhibitory concentration (MIC) against Escherichia coli was 1 µg/mL (≈ 2.34 µM); in the data set with Acinetobacter baumannii, 4 µg/mL (≈ 9.38 µM); in the data set on Klebsiella pneumoniae, 8 µg/mL (≈ 18.8 µM); against Pseudomonas aeruginosa, 16 µg/mL (≈ 37.5 µM). The compound further came in with a concentration for half-maximal inhibition (IC50) against DNA gyrase [1] of 160 nM. Besides, the “inhibition (INH)” value in data set [2] is “Active”.

For `O=c1cc(NCC2CN(CC3Cc4ccnc(Cl)c4C3)C2)c2cc(F)ccc2o1` (stereo not given), the MIC in the data set on Escherichia coli came to 2 µg/mL (≈ 4.83 µM); against Acinetobacter baumannii, 4 µg/mL (≈ 9.66 µM); in the data set on Klebsiella pneumoniae it was 32 µg/mL (≈ 77.3 µM); against Pseudomonas aeruginosa it was 8 µg/mL (≈ 19.3 µM). The compound also came in with an IC50 against DNA gyrase [1] of 160 nM. For the same compound, the “inhibition (INH)” value in data set [2] is “Active”.

With `N#Cc1cccc2c1CC(CNCCC1CN(c3ccc4c(n3)NC(=O)CO4)C(=O)O1)C2` (stereo not given), the MIC against Escherichia coli is at most 0.06 µg/mL; in the data set on Acinetobacter baumannii, 0.125 µg/mL (≈ 0.288 µM); in the data set on Klebsiella pneumoniae, 1 µg/mL (≈ 2.31 µM); in the data set on Pseudomonas aeruginosa it was 0.5 µg/mL (≈ 1.15 µM). In addition, the 50% inhibitory concentration (IC50) on DNA gyrase [1] is 21 nM; on DNA gyrase [3], 100 nM; in data set [4], 160 nM; in data set [5] it was above 100000 nM; in data set [2], 900 nM.

Take `O=C1COc2ccc(N3CC(CCNC4Cc5cccc(Cl)c5C4)OC3=O)nc2N1` (stereo not given): the minimal inhibitory concentration (MIC) in the data set with Escherichia coli turned out to be 2 µg/mL (≈ 4.66 µM); in the data set with Acinetobacter baumannii, 4 µg/mL (≈ 9.33 µM); in the data set on Klebsiella pneumoniae it was 16 µg/mL (≈ 37.3 µM); against Pseudomonas aeruginosa, 16 µg/mL (≈ 37.3 µM). Besides, the concentration for half-maximal inhibition (IC50) against DNA gyrase [1] was determined as 290 nM. In addition, in [2], the “inhibition (INH)” value is recorded as “Active”.

Turning to `O=C1COc2ccc(N3CC(CCNCC4Cc5cccc(F)c5C4)OC3=O)nc2N1` (stereo not given), the MIC against Escherichia coli is 0.5 µg/mL (≈ 1.17 µM); with Acinetobacter baumannii it was 0.5 µg/mL (≈ 1.17 µM); with Klebsiella pneumoniae, 4 µg/mL (≈ 9.38 µM); with Pseudomonas aeruginosa, 4 µg/mL (≈ 9.38 µM). Moreover, half-maximal inhibition against DNA gyrase [1] (IC50) required 100 nM. In data set [2], the “inhibition (INH)” value is “Active”.

With `O=C1COc2ccc(N3CC(CNCCC4Cc5cccc(Cl)c5C4)OC3=O)nc2N1` (stereo not given), the MIC against Escherichia coli was determined as 0.25 µg/mL (≈ 0.564 µM); in the data set with Acinetobacter baumannii, 0.25 µg/mL (≈ 0.564 µM); in the data set on Klebsiella pneumoniae, 4 µg/mL (≈ 9.03 µM); against Pseudomonas aeruginosa, 1 µg/mL (≈ 2.26 µM). Besides, on DNA gyrase [1], inhibition was half-maximal at 90 nM (IC50). In addition, in [2], the “inhibition (INH)” value is given as “Active”.

On to `O=C1COc2ccc(N3CC(CNC4Cc5cccc(Cl)c5C4)OC3=O)nc2N1` (stereo not given), for which the minimum inhibitory concentration (MIC) in the data set on Escherichia coli is 8 µg/mL (≈ 19.3 µM); with Acinetobacter baumannii, 4 µg/mL (≈ 9.64 µM); against Klebsiella pneumoniae, above 64 µg/mL; in the data set on Pseudomonas aeruginosa, above 64 µg/mL. This compound gave an IC50 on DNA gyrase [1] of 580 nM. For the same compound, in data set [2], the “inhibition (INH)” value was “Active”.

On to `N#Cc1cccc2c1CC(NCCCC1CN(c3ccc4c(n3)NC(=O)CO4)C(=O)O1)C2` (stereo not given), for which the MIC turned out to be 0.25 µg/mL (≈ 0.577 µM) in the data set with Escherichia coli, 0.5 µg/mL (≈ 1.15 µM) in the data set on Acinetobacter baumannii, 2 µg/mL (≈ 4.61 µM) in the data set with Klebsiella pneumoniae and 2 µg/mL (≈ 4.61 µM) with Pseudomonas aeruginosa. For the same compound, the IC50 at DNA gyrase [1] came to 57 nM. Besides, the “inhibition (INH)” value in data set [2] is “Active”.

With `O=C1COc2ccc(N3CC(CCCNC4Cc5cccc(F)c5C4)OC3=O)nc2N1` (stereo not given), the MIC worked out at 0.5 µg/mL (≈ 1.17 µM) against Escherichia coli, 1 µg/mL (≈ 2.34 µM) in the data set on Acinetobacter baumannii, 4 µg/mL (≈ 9.38 µM) against Klebsiella pneumoniae and 4 µg/mL (≈ 9.38 µM) in the data set on Pseudomonas aeruginosa. At DNA gyrase [1], this compound displayed a half-maximal inhibitory concentration (IC50) of 120 nM. Further, the “inhibition (INH)” value in data set [2] is “Active”.

On to `O=C1COc2ccc(N3CC(CNCC4Cc5cccc(Cl)c5C4)OC3=O)nc2N1` (stereo not given), for which the minimum inhibitory concentration (MIC) in the data set with Escherichia coli amounted to 0.5 µg/mL (≈ 1.17 µM); against Acinetobacter baumannii, 1 µg/mL (≈ 2.33 µM); with Klebsiella pneumoniae, 32 µg/mL (≈ 74.6 µM); in the data set with Pseudomonas aeruginosa, 8 µg/mL (≈ 18.7 µM). This compound registered an IC50 against DNA gyrase [1] of 230 nM. Further, in data set [2], the “inhibition (INH)” value is on record as “Active”.

Consider `O=C1COc2ccc(N3CC(CCCNC4Cc5cccc(Cl)c5C4)OC3=O)nc2N1` (stereo not given), for which the minimal inhibitory concentration (MIC) in the data set with Escherichia coli was 0.25 µg/mL (≈ 0.564 µM); with Acinetobacter baumannii it was 0.5 µg/mL (≈ 1.13 µM); against Klebsiella pneumoniae, 2 µg/mL (≈ 4.52 µM); in the data set on Pseudomonas aeruginosa, 2 µg/mL (≈ 4.52 µM). In addition, the IC50 against DNA gyrase [1] was found to be 72 nM. Besides, the “inhibition (INH)” value in data set [2] is on record as “Active”.

With `O=C1COc2ccc(N3CC(CCCNC4Cc5ccc(Cl)cc5C4)OC3=O)nc2N1` (stereo not given), the minimal inhibitory concentration (MIC) stood at 2 µg/mL (≈ 4.52 µM) in the data set on Escherichia coli, 4 µg/mL (≈ 9.03 µM) with Acinetobacter baumannii, 8 µg/mL (≈ 18.1 µM) in the data set with Klebsiella pneumoniae and 16 µg/mL (≈ 36.1 µM) against Pseudomonas aeruginosa. This compound also registered an IC50 against DNA gyrase [1] of 250 nM. In [2], the “inhibition (INH)” value is recorded as “Active”.

For the compound `O=C1COc2ccc(N3CC(CCCNC4CCc5c(Cl)cccc54)OC3=O)nc2N1` (stereo not given), the MIC with Escherichia coli was determined as 2 µg/mL (≈ 4.52 µM); against Acinetobacter baumannii it was 8 µg/mL (≈ 18.1 µM); against Klebsiella pneumoniae, 16 µg/mL (≈ 36.1 µM); against Pseudomonas aeruginosa, 8 µg/mL (≈ 18.1 µM). This compound also came in with a half-maximal inhibitory concentration (IC50) against DNA gyrase [1] of 190 nM. Moreover, the “inhibition (INH)” value in data set [2] was “Active”.

On to `O=C1COc2ccc(N3CC(CCNCCC4Cc5cccc(Cl)c5C4)OC3=O)nc2N1` (stereo not given), for which the MIC with Escherichia coli came to 0.5 µg/mL (≈ 1.09 µM); with Acinetobacter baumannii, 1 µg/mL (≈ 2.19 µM); in the data set on Klebsiella pneumoniae, 8 µg/mL (≈ 17.5 µM); against Pseudomonas aeruginosa, 4 µg/mL (≈ 8.75 µM). Besides, on DNA gyrase [1], half-maximal inhibition (IC50) was put at 120 nM. Besides, the “inhibition (INH)” value in [2] is recorded as “Active”.

On to `O=C1COc2ccc(N3CC(CCNCC4Cc5ccccc5C4)OC3=O)nc2N1` (stereo not given), for which the MIC was determined as 1 µg/mL (≈ 2.45 µM) against Escherichia coli, 2 µg/mL (≈ 4.9 µM) against Acinetobacter baumannii, 8 µg/mL (≈ 19.6 µM) in the data set with Klebsiella pneumoniae and 8 µg/mL (≈ 19.6 µM) in the data set with Pseudomonas aeruginosa. This compound came in with an IC50 against DNA gyrase [1] of 180 nM. In addition, the “inhibition (INH)” value in [2] is reported as “Active”.

In the case of `O=C1COc2ccc(N3CC(CCNCC4Cc5cccc(Cl)c5C4)OC3=O)nc2N1` (stereo not given), the minimum inhibitory concentration (MIC) amounted to 0.125 µg/mL (≈ 0.282 µM) with Escherichia coli, 0.125 µg/mL (≈ 0.282 µM) in the data set with Acinetobacter baumannii, 2 µg/mL (≈ 4.52 µM) with Klebsiella pneumoniae and 2 µg/mL (≈ 4.52 µM) in the data set with Pseudomonas aeruginosa. At DNA gyrase [1], inhibition was half-maximal at 90 nM (IC50). In addition, the “inhibition (INH)” value in data set [2] is listed as “Active”.

For `O=C1COc2ccc(N3CC(CCCNC4Cc5ccccc5C4)OC3=O)nc2N1` (stereo not given), the MIC in the data set with Escherichia coli turned out to be 2 µg/mL (≈ 4.9 µM); in the data set on Acinetobacter baumannii, 8 µg/mL (≈ 19.6 µM); against Klebsiella pneumoniae it was 16 µg/mL (≈ 39.2 µM); against Pseudomonas aeruginosa it was 8 µg/mL (≈ 19.6 µM). The compound also returned an IC50 against DNA gyrase [1] of 270 nM. In addition, the “inhibition (INH)” value in [2] is “Active”.

The values above are taken from ChEMBL document CHEMBL5321266, “Discovery of a Series of Indane-Containing NBTIs with Activity against Multidrug-Resistant Gram-Negative Pathogens” (ACS Med Chem Lett, 2023).
